# Experimental data from different studies.
# Protocols differ between the studies behind these lines.
# Target: Serine/threonine-protein kinase N2 (PKN2, Homo sapiens, UniProt Q16513)
Structure (SMILES),observed,technique,tested at,remaining binding
O=C(NCc1ncc(C(F)(F)F)cc1Cl)c1ccc2c(c1)C1(CCS(=O)(=O)CC1)[C@@H](C1CC1)N2S(=O)(=O)c1ccc(F)cc1,cell-free assay,competition with immobilised ligand,1 µM,68%
O=C(NCCCN1CCOCC1)c1ccc(Nc2ncc(Cl)c(-c3ccc(Cl)s3)n2)cc1,binding,competition with immobilised ligand,1 µM,36%
COc1ccnn2ncc(-c3ccnc(N(C)C)n3)c12,binding,,1 µM,87%
CN([C@@H]1CCc2c(CC(=O)O)c3cc(S(C)(=O)=O)ccc3n2C1)S(=O)(=O)c1ccc(F)cc1,cell-free assay,competition with immobilised ligand,1 µM,100%
FC(F)(F)Oc1cccc(-c2cnc3ccc(-c4ccncc4)nn23)c1,cell-free assay,competition with immobilised ligand,5 µM,91%
C[C@@H]1CN(c2cc(-c3n[nH]c4ccc(OC5(C)CC5)cc34)ncn2)C[C@H](C)O1,cell-free assay,competition with immobilised ligand,0.1 µM,89%
COc1cnc(Nc2cccc(S(N)(=O)=O)c2)nc1N1CCN(c2ccccc2)CC1,binding,competition with immobilised ligand,1 µM,100%
C[C@@H](c1ccc(-n2cnc3c(N)ncnc32)cc1)N1CCc2nn(C)c(Cc3ccccc3)c2C1=O,binding,competition with immobilised ligand,0.1 µM,84%
CC(=O)Nc1c(C(C)=O)c(=O)n(C)c2nc(-c3ccc(Cl)cc3Cl)c(-c3ccc(Cl)cc3)cc12,cell-free assay,competition with immobilised ligand,1 µM,100%
CC1CCCN1c1nccc(-c2cnn3ncccc23)n1 (stereo not shown),binding,,1 µM,89%
O=C(NCCCC1CCCCC1)c1ccc(CNC(=O)c2cnn(-c3ccccc3)c2C(F)(F)F)cc1,cell-free assay,competition with immobilised ligand,0.1 µM,100%
Nc1ncc2c(n1)-c1c([nH]c3ccc(C#CC4CC4)cc13)CCCC2,binding,competition with immobilised ligand,1 µM,72%
C[C@@H]1CCN(c2nccc(-c3cnn4ncccc34)n2)C1,binding,,1 µM,71%
C=CC(=O)N1CCC(C(=O)NCC(=O)N2CCN(c3nc(-c4cnc(N)nc4C(F)F)nc(N4CCOCC4)n3)CC2)CC1,binding,competition with immobilised ligand,1 µM,84%
CN(CCCC(F)(F)F)c1nccc(-c2cnn3ncccc23)n1,binding,,1 µM,74%
O=C(NCC1CCOCC1)c1n[nH]cc1NC(=O)c1c(F)cccc1F,binding,competition with immobilised ligand,1 µM,89%
N[C@@H]1CCN(c2nccc(-c3cnn4ncccc34)n2)C1,binding,,1 µM,100%
O=C(c1ccc(Nc2nccc(-c3cc4ccccc4s3)n2)cc1)N1CCC(N2CCCC2)CC1,binding,competition with immobilised ligand,1 µM,45%
CN(C)c1nccc(-c2cnn3ncccc23)n1,binding,,1 µM,100%
O=C(NCCCN1CCOCC1)c1ccc(Nc2nccc(-c3cc4ccccc4s3)n2)cc1,binding,competition with immobilised ligand,1 µM,53%
Cc1c(NC(=O)c2cc(C(N)=O)nc3cc(F)ccc23)c(C(F)(F)F)nn1Cc1ccc(C#N)cc1,cell-free assay,competition with immobilised ligand,1 µM,81%
CN(C)c1nccc(-c2cnc3ncccn23)n1,binding,,1 µM,93%
